# Shown are actives, neighbours in structure and some others; about 3.5% of the full set was active somewhere.
# MrgX1 antag: blocks BAM8-22 activation of human MrgX1 receptor. AID 588676. actives 1.3% (n = 310,000). Q96LB2. B-score at 10 µM. MRGX1-HEK293 calcium flux, Fluo-4, BAM8-22 antagonism; hits give low values;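 active = calcium-response B-score plate-corrected more than 3 library SD below zero, starting fluorescence within 5 deviations, no agonist response on first addition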;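 note: peak minus trough fluorescence over baseline after final BAM8-22 challenge near maximal dose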
# Target sequence (Q96LB2 whole entry, looked up): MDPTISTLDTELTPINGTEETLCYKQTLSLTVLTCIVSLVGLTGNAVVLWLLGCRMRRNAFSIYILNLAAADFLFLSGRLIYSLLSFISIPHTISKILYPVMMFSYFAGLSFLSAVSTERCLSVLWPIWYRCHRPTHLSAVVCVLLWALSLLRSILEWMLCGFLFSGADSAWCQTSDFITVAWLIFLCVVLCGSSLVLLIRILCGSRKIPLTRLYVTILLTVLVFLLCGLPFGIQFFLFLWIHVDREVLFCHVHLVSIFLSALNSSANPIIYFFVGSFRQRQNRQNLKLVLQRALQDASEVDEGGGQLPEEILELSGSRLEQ
# RGS4 pot: RGS4 potentiation or activation; HEK293 M3R/inducible RGS4, carbachol calcium flux Fluo4; hits give low values; B-score at 10 µM; actives 0.92% (n = 310,000);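 active = B-score of the integrated calcium signal more than 4 SD below the library mean, with starting fluorescence not abnormally high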;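 note: negative B-score means reduced calcium response which marks RGS4 activation or potentiation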
#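 Assay system: Inducible-RGS4 HEK293 cells carrying M3 receptor | Schedule: Compound preincubation 20 min at room temperature before agonist | Signal: Kinetic calcium fluorescence imaging with Fluo4-AM dye, 2 µM | Read-out basis: B score from integrated fluorescence ratio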
# MrgX1 allo act: human MrgX1 positive allosteric modulation, primary screen; MrgX1-HEK293, Fluo-4 calcium flux, FDSS; hits give high values; B-score at 10 µM; actives 0.63% (n = 310,000); AID 588675;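 active = plate-corrected calcium response at least 3 library SD above typical, normal starting fluorescence, not activating the receptor alone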;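 note: compound read alongside a low EC10 to EC30 dose of BAM8-22 agonist; peak minus trough fluorescence over baseline measured at the second addition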
# RGS4 inh: human RGS4 inhibition | HEK293 M3R/RGS4 inducible, Fluo-4 calcium flux; hits give high values; triggered by carbachol at its EC20 | B-score at 10 µM | P49798 | actives 0.45% (n = 310,000) | AID 463165;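 active = B-score, a plate-corrected calcium signal, over three deviations above library mean, with baseline fluorescence within five deviations of library mean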;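 note: RGS4 expression induced by doxycycline in cells with stable M3 receptor; B-score is computed from the integrated fluorescence ratio over baseline after carbachol; higher B-score means a larger calcium signal and so more RGS4 inhibition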
# Target sequence (P49798 whole entry, looked up): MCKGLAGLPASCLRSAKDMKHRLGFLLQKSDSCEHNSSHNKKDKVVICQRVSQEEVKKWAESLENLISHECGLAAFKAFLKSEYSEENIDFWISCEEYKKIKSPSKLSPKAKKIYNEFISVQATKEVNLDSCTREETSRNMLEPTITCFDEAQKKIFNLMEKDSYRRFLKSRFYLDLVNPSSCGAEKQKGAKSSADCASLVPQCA
# MrgX1 ag: human MrgX1 receptor agonism, primary screen; Q96LB2; MrgX1-HEK293 cells, Fluo-4 calcium fluorescence, agonist mode; hits give high values; B-score at 10 µM; actives 0.44% (n = 310,000); AID 588627;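 active = calcium response B-score plate-corrected fluorescence ratio at least 3 library SD, with starting fluorescence B-score inside 5 SD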
#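 Material – MrgX1-expressing HEK293 cells · Input – 15,000 cells seeded per well · Dosing – compound as first of three additions · Times – overnight seeding, then 1 h dark dye loading · Measured by – kinetic Fluo-4 NW fluorescence of intracellular calcium · Read-out – B-scored fluorescence response ratio · Benchmarks – positive and negative control wells on each plate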
# Active calls of the source: *; i = inactive; . = no result given.
SMILES,MrgX1 antag,RGS4 pot,MrgX1 allo act,RGS4 inh,MrgX1 ag
Cc1nc(-c2cc(C#N)c(Sc3cccc(C(F)(F)F)c3)nc2C)cs1,i,i,i,i,i
Cc1nc2ccccc2c(=O)n1-c1cccc(NC(=O)c2cccs2)c1,i,i,i,i,i
COC(=O)c1ccc(/C(O)=C(\C#N)c2nc3ccccc3s2)cc1,i,i,i,i,28.1*
COC(=O)C(C)Oc1ccc2c(c1)O/C(=C\c1ccco1)C2=O (stereo unspecified),i,-9.07*,i,i,i
Cn1c(=O)oc2cc(S(=O)(=O)NCCC(=O)N3CCN(c4ccccc4F)CC3)ccc21,i,i,i,i,i
O=C(CSc1ccccn1)Nc1nonc1[N+](=O)[O-],i,i,i,i,37.9*
O=C(C[n+]1cc(Br)cc2ccccc21)c1ccc(Cl)cc1,i,i,7.36*,i,i
O=[N+]([O-])c1cccc(N/N=C/c2cc([N+](=O)[O-])ccc2O)c1,i,i,i,i,i
c1cnc(N2CC[N+]3(CCCC3)CC2)nc1,i,-7.73*,i,i,i
COC(=O)c1nccnc1C(=O)Nc1ccccc1N1CCOCC1,i,i,i,i,i
CC1=CN2C(=N)/C(=C/c3ccc(C)o3)C(=O)N=C2S1,i,i,15.3*,i,i
Nc1sc(-c2ccccc2)n[n+]1Cc1cccc2cccnc12,-4.71*,-7.14*,i,i,i
COCCCNC(=O)c1cccn2c(=O)c3cc4ccccc4cc3nc12,-8.48*,i,i,i,i
C#CCOCCOCCOCCNc1nc(N2CCN(C(=O)CCCCCCCCCCNC(=O)[C@H]([C@@H](C)CC)n3cc(CCCCCN)nn3)CC2)nc(N2CCN(C(=O)CCCCCCCCCCNC(=O)[C@H](CO)n3cc(CCCCCN)nn3)CC2)n1,i,.,i,.,108*
CC1CN(S(=O)(=O)c2ccc(C(=O)Nc3nnc(-c4ccc5c(c4)CCCC5)o3)cc2)CC(C)O1 (stereo unspecified),i,-7.27*,i,i,i
Cc1cccc(NC(=O)C23CCC(C)(/C(=N/O)C2)C3(C)C)c1 (stereo unspecified),-5.8*,i,i,i,i
COc1ccc(-c2cc3c(=O)n(CC(=O)Nc4cccc(Cl)c4)nc(C)n3n2)cc1,i,i,i,i,i
COc1ccccc1N1CCN(C2CCC(C)CC2)CC1 (stereo unspecified),i,i,i,i,i
NC(N)=NC(=O)c1nc(Cl)c(N)nc1N,i,i,i,i,i
O=S(c1ccc2ccccc2c1)c1cnns1 (stereo unspecified),i,.,i,.,i
CC12CCC(C/C1=N\OC(=O)c1ccc(F)cc1)C2(C)C (stereo unspecified),i,i,8.45*,i,i
Cn1c(-c2c(N)n(C3CCCC3)c3nc4ccccc4nc23)nc2ccccc21,-7.44*,-8.96*,i,i,i
Cn1cc(CCNC(=O)CC2C(=O)NCCN2CC(c2ccccc2)c2ccccc2)cn1 (stereo unspecified),i,i,i,i,i
Cc1c(C=O)c2ccccn2c1C(=O)c1ccccc1,i,i,i,i,i
CCN(CC)c1ccc(-c2nn3c(-c4n[nH]c5c4CCC5)nnc3s2)cc1,-12*,-7.19*,i,i,i
SMILES,MrgX1 antag,RGS4 pot,MrgX1 allo act,RGS4 inh,MrgX1 ag
O=C(CSc1nnc(NC(=O)C2CC2)s1)NCc1ccccc1Cl,i,i,i,i,i
O=C1CSC(c2cccc([N+](=O)[O-])c2)N1c1ccccc1 (stereo unspecified),i,-7.5*,i,i,i
CC1(C)Cc2c(C#N)c(NCc3ccco3)nc(-c3ccco3)c2CO1,i,i,i,i,i
COc1ccc2c(c1)C=C(CN1CCN(C3CCCC3)C(CCO)C1)CO2 (stereo unspecified),i,-6.98*,i,i,i
COc1cc(C(=O)NCCOc2cc(C)cc(C)c2)cc(OC)c1OC,i,i,i,i,i
CCOC(=O)NC(=O)COC(=O)CNC(=O)c1ccc(OCC)c(OCC)c1,i,i,8.94*,i,i
CN1CCN(CCCC(=O)c2ccc(F)cc2)CC1,i,i,i,i,i
C/C(Cl)=C/Cn1c(N2CCCC2)nc2c1c(=O)[nH]c(=O)n2C,i,i,i,i,i
CC1CCCC(NC(=O)CCS(=O)(=O)c2cc3c(cc2Cl)NC(=O)CO3)C1C (stereo unspecified),i,i,i,i,i
CCC(C)[C@H]1CN=C(N)N1CCc1cccc2ccccc12 (stereo partly specified),i,i,i,i,i
COc1ccc(C2Nc3ccccc3C(=O)N2c2ccc(C)cc2)cc1Cn1nnc2ccccc21 (stereo unspecified),i,i,23.1*,i,i
Cc1c(CCC(=O)N[C@@H](CC(C)C)C(=O)O)c(=O)oc2cc3oc4c(c3cc12)CCCC4,i,i,14.5*,i,i
CN(C)c1ccc(N=C/C=C2\N(C)c3ccccc3C2(C)C)cc1,i,i,7.22*,i,i
COCc1cc(C)nc(SCc2ccc(Br)cc2)c1C#N,i,i,i,i,i
COc1ccc(C(=O)/C=C/c2cccc(OCc3ccccc3)c2)cc1CSCC(=O)O,i,i,i,i,30.1*
CCc1nn(C(CC)C(=O)NCCc2ccc(OC)cc2OC)c(=O)c2cc3occc3n12 (stereo unspecified),i,i,i,i,i
CCN(Cc1ccccc1)c1ccc(/C=N/N=C(N)N)cc1,-5.47*,i,i,i,i
O=C(c1cccs1)c1no[n+]([O-])c1C(=O)c1cccs1,i,-6.97*,i,i,98.7*
COc1ccc(C(C[N+](=O)[O-])c2c(C)cc3ccccn23)cc1 (stereo unspecified),i,i,i,i,i
O=C(CC(Nc1ccc(F)cc1)C(=O)O)c1ccccc1 (stereo unspecified),i,i,i,i,i
O=C(OCC(=O)C12CC3CC(CC(C3)C1)C2)c1ccc(O)cc1O,i,i,i,i,i
CC(C)c1cc(CNC(=O)C2CCC(=O)N(CCc3ccc(Cl)cc3)C2)on1 (stereo unspecified),i,i,i,i,i
